The values below come from ChEMBL document CHEMBL4118021, “Studies of TAK1-centered polypharmacology with novel covalent TAK1 inhibitors” (Bioorg Med Chem, 2017).

Molecules are shown by their SMILES. Calls of active or inactive are those of the source. The calls are words filed in the database; no cut-off is given here.

Assay [1] has as its target Peripheral plasma membrane protein CASK (Homo sapiens) (UniProt O14936). The assay can be described thus: Inhibition of CASK in human SKCO1 cells at 1 uM after 4 hrs using biotin labeled ETGQQFAVKIVDVAK probe by mass-spectrometric analysis relative to control. The class given is cell-based.
The target of assay [2] is Phosphatidylinositol 4-phosphate 3-kinase C2 domain-containing subunit beta (Homo sapiens) (UniProt O00750). In words: Inhibition of PIK3C2B in human SKCO1 cells at 1 uM after 4 hrs using biotin labeled VIFKCGDDLRQDMLTLQMIR probe by mass-spectrometric analysis relative to control. The class given is cell-based.
Chain of Phosphatidylinositol 4-phosphate 3-kinase C2 domain-containing subunit beta (Homo sapiens) (O00750 whole entry, the tested form may be a part): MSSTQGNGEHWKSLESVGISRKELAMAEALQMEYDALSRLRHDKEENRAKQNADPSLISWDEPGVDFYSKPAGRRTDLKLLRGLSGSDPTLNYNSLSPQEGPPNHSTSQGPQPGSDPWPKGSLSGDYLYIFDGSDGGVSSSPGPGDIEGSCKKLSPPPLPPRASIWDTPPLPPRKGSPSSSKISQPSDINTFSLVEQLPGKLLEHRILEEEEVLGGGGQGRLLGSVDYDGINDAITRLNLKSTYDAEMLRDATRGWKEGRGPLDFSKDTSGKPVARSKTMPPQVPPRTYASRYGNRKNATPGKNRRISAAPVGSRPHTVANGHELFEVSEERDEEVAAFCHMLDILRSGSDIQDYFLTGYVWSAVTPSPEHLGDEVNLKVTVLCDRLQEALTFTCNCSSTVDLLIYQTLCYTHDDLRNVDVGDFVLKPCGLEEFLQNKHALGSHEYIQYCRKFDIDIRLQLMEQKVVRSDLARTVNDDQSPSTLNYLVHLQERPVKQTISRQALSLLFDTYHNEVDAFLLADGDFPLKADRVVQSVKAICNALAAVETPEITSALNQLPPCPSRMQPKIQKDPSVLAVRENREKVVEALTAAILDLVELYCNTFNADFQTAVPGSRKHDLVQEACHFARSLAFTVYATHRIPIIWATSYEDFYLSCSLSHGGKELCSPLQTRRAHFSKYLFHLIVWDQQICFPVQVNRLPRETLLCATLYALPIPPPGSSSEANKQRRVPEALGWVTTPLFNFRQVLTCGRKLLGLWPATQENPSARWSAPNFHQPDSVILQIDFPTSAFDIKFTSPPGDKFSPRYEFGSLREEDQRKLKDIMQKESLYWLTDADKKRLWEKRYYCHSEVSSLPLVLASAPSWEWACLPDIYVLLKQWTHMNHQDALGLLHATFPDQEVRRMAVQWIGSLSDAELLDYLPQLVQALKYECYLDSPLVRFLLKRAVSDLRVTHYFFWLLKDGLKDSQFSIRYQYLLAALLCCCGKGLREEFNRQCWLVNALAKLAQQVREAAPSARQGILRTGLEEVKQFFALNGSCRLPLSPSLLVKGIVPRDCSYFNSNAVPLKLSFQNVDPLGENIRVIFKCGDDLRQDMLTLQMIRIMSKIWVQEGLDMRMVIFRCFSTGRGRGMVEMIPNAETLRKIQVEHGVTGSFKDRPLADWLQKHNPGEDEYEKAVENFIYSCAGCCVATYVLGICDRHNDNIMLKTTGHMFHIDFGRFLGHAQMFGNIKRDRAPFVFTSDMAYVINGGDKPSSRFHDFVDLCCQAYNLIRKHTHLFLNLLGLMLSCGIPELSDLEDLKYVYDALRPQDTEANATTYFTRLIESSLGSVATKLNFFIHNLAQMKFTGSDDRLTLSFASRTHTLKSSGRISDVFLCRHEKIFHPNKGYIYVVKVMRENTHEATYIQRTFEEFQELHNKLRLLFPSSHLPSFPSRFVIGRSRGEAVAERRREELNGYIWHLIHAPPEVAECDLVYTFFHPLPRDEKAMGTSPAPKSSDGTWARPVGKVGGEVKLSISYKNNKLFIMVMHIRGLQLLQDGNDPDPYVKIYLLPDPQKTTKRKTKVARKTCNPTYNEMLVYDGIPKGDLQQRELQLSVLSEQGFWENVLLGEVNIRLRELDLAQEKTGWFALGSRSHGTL
The target in assay [3] is Cyclin-dependent kinase-like 2 (Homo sapiens) (UniProt Q92772). The assay can be described thus: Inhibition of human CDKL2 (1 to 327 residues) expressed in bacterial expression system assessed as enzyme activity at 10 uM by KINOMEScan assay relative to control. Further details: scale not given: the % may be the effect or the level left. The procedure, abridged:
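In vitro ATP-site competition binding assay (KinomeScan) across a panel of 456 kinases. Compound was tested at 1 and 10 μM. The read-out is the binding inhibition score relative to control.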

Assay [4] addresses Vesicle-fusing ATPase (Homo sapiens) (UniProt P46459). The assay can be described thus: Binding affinity to NSF in human NCI-H358 cells at 1 uM by mass spectrometry based pull down assay. In kind it is cell-based.
The target of a further assay is Moesin (Homo sapiens) (UniProt P26038). In words: Binding affinity to MSN in human NCI-H358 cells at 1 uM by mass spectrometry based pull down assay. In kind it is cell-based.
A further assay concerns NCI-H23. The assay can be described thus: Binding affinity to NDUFS3 in human NCI-H23 cells at 1 uM by mass spectrometry based pull down assay. In kind it is cell-based.
The target in assay [5] is MAP kinase-activated protein kinase 5 (Homo sapiens) (UniProt Q8IW41). The assay can be described thus: Binding affinity to MAPKAPK5 in human NCI-H23 cells at 1 uM by mass spectrometry based pull down assay. The class given is cell-based.
Chain of MAP kinase-activated protein kinase 5 (Homo sapiens) (Q8IW41 whole entry): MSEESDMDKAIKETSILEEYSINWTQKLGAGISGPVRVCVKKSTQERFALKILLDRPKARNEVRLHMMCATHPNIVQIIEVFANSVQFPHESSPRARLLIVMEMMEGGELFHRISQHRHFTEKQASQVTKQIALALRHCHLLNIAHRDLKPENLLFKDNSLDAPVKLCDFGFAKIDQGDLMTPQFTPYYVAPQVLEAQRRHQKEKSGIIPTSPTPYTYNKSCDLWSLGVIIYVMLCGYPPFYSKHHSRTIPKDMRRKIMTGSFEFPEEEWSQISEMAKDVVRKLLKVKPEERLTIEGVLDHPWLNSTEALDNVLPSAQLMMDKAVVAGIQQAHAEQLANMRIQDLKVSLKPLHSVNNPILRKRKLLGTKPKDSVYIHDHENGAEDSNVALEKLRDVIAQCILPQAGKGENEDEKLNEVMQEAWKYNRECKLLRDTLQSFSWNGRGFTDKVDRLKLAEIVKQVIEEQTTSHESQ
The target in assay [6] is Acyl-coenzyme A thioesterase 9, mitochondrial (Homo sapiens) (UniProt Q9Y305). The assay can be described thus: Binding affinity to ACOT9 in human NCI-H23 cells at 1 uM by mass spectrometry based pull down assay. The class given is cell-based. The procedure, abridged: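 NCI-H23 or NCI-H358 cells were grown and lysed. Lysates were incubated overnight at 4 °C with 1 μM biotinylated covalent probe or DMSO, then pulled down on streptavidin beads. Proteins were run on polyacrylamide gels and stained with Coomassie. Bands were excised, digested and identified by mass spectrometry.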
Chain of Acyl-coenzyme A thioesterase 9, mitochondrial (Homo sapiens) (Q9Y305 whole entry): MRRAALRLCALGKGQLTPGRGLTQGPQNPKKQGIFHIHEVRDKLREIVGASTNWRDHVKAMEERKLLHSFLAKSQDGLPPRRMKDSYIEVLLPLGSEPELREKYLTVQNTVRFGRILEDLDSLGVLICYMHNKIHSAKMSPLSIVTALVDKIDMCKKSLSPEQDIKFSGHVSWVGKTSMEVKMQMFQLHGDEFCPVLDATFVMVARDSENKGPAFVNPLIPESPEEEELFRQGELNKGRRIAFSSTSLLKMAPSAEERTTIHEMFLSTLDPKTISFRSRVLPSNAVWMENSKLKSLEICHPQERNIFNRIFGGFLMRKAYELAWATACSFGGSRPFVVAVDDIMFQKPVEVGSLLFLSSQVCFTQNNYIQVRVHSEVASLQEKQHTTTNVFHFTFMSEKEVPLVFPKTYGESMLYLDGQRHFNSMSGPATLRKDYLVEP

Assay [7] has as its target Mitogen-activated protein kinase 6 (Homo sapiens) (UniProt Q16659). The assay can be described thus: Binding affinity to MAPK6 in human NCI-H358 cells at 1 uM by mass spectrometry based pull down assay. The class given is cell-based.
Assay [8] deals with Protein disulfide-isomerase A4 (Homo sapiens) (UniProt P13667). The assay can be described thus: Binding affinity to PDIA4 in human NCI-H23 cells at 1 uM by mass spectrometry based pull down assay. The class given is cell-based.
Chain of Protein disulfide-isomerase A4 (Homo sapiens) (P13667 whole entry): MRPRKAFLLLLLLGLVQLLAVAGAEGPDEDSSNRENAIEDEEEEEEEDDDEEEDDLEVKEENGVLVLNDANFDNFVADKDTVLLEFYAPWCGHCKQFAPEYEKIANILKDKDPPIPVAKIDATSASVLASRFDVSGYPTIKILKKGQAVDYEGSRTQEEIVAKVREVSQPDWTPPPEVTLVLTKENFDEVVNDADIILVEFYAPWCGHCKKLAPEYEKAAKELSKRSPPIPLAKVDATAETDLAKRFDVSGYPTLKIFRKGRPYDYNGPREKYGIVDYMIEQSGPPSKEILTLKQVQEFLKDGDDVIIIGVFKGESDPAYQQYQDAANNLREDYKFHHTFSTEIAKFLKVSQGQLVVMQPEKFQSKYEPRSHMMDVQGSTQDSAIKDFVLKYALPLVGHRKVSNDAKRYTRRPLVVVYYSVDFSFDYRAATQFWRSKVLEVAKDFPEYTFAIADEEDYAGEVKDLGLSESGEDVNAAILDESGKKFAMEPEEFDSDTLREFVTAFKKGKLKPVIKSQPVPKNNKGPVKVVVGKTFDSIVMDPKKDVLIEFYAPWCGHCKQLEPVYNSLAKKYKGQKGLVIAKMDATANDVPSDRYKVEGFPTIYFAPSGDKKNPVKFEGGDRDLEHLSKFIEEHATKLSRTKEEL
In assay [9] the target is Proteasome activator complex subunit 2 (Homo sapiens) (UniProt Q9UL46). The assay can be described thus: Binding affinity to PSME2 in human NCI-H358 cells at 1 uM by mass spectrometry based pull down assay. The class given is cell-based.
Chain of Proteasome activator complex subunit 2 (Homo sapiens) (Q9UL46 whole entry, one chain of several): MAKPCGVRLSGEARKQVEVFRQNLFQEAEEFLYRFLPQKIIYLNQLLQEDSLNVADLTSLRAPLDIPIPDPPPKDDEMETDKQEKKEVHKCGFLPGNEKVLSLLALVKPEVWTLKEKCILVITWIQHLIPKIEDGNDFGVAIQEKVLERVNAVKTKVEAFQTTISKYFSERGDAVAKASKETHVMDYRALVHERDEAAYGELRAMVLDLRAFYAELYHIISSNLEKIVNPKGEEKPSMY
The target of assay [10] is 14-3-3 protein theta (Homo sapiens) (UniProt P27348). The assay can be described thus: Binding affinity to YWHAQ in human NCI-H23 cells at 1 uM by mass spectrometry based pull down assay. The class given is cell-based.
Assay [11] addresses Tropomyosin alpha-1 chain (Homo sapiens) (UniProt P09493). In words: Binding affinity to TPM1 in human NCI-H358 cells at 1 uM by mass spectrometry based pull down assay. The class given is cell-based.
Assay [12] deals with Histone H2B type 2-F (Homo sapiens) (UniProt Q5QNW6). The assay can be described thus: Binding affinity to HIST2H2BF in human NCI-H23 cells at 1 uM by mass spectrometry based pull down assay. The class given is cell-based.
The target of assay [13] is E3 ubiquitin-protein ligase TRIM33 (Homo sapiens) (UniProt Q9UPN9). In words: Binding affinity to TRIM33 in human NCI-H23 cells at 1 uM by mass spectrometry based pull down assay. The class given is cell-based.
Assay [14] deals with Peroxiredoxin-6 (Homo sapiens) (UniProt P30041). In words: Binding affinity to PRDX6 in human NCI-H358 cells at 1 uM by mass spectrometry based pull down assay. The class given is cell-based.
Chain of Peroxiredoxin-6 (Homo sapiens) (P30041 whole entry): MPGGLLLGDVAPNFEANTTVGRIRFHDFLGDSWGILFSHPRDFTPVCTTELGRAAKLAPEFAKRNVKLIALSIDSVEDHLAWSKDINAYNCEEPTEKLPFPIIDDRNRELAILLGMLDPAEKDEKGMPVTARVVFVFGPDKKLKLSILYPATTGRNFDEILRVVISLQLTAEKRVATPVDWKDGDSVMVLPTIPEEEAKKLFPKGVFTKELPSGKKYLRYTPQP
For assay [15], the target named is 80S Ribosome (Homo sapiens) (UniProt P08865+P42677+P62753+P15880+P23396+P61247+P62701+P22090+P46782+P62081+P62241+P46781+P46783+P62280+P25398+P62277+P62263+P62841+P62244+P62249+P08708+P62269+P39019+P60866+P63220+P62266+P62847+P62851+P62854+P62979+P62857+P62273+P62861+P39023+P36578+P46777+Q02878+P18124+P62424+P62917+P32969+P27635+P62906+P62913+P30050+P26373+P40429+P50914+P61313+P18621+Q07020+Q02543+P84098+P46778+P35268+P62829+P62750+P83731+P61254+P61353+P46776+P46779+P47914+P62888+P62899+P62910+P49207+P42766+P18077+Q9Y3U8+P83881+P61927+P61513+P63173+P62891+P62945+P05388+P05386). The assay can be described thus: Binding affinity to RPS2 in human NCI-H358 cells at 1 uM by mass spectrometry based pull down assay. The class given is cell-based.

Assay [16] concerns the target ADP-ribose glycohydrolase OARD1 (Homo sapiens) (UniProt Q9Y530). In words: Binding affinity to OARD1 in human NCI-H23 cells at 1 uM by mass spectrometry based pull down assay. In kind it is cell-based.
Assay [17] deals with Lysine--tRNA ligase (Homo sapiens) (UniProt Q15046). In words: Binding affinity to KARS in human NCI-H358 cells at 1 uM by mass spectrometry based pull down assay. In kind it is cell-based.
In assay [18] the target is 5'-nucleotidase domain-containing protein 1 (Homo sapiens) (UniProt Q5TFE4). In words: Binding affinity to NT5DC1 in human NCI-H23 cells at 1 uM by mass spectrometry based pull down assay. In kind it is cell-based.
Assay [19] concerns the target Thymidine kinase, cytosolic (Homo sapiens) (UniProt P04183). In words: Binding affinity to TK1 in human NCI-H358 cells at 1 uM by mass spectrometry based pull down assay. The class given is cell-based.
In assay [20] the target is T1, Dual specificity mitogen-activated protein kinase kinase 6 (Homo sapiens) (UniProt P52564).
T1 sequence (whole entry): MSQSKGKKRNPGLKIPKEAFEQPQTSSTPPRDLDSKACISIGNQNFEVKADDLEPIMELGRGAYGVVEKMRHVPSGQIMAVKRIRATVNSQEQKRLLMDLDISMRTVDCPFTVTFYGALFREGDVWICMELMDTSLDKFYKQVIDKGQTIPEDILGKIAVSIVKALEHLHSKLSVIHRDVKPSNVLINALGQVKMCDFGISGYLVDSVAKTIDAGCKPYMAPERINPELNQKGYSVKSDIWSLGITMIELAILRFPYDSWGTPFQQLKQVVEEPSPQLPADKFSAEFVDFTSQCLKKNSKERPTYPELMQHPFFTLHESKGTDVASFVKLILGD
The assay can be described thus: Binding affinity to MAP2K6 in human NCI-H23 cells at 1 uM by mass spectrometry based pull down assay. In kind it is cell-based.

Chain of Cyclin-dependent kinase-like 2 (Homo sapiens) (Q92772 whole entry, the tested form may be a part): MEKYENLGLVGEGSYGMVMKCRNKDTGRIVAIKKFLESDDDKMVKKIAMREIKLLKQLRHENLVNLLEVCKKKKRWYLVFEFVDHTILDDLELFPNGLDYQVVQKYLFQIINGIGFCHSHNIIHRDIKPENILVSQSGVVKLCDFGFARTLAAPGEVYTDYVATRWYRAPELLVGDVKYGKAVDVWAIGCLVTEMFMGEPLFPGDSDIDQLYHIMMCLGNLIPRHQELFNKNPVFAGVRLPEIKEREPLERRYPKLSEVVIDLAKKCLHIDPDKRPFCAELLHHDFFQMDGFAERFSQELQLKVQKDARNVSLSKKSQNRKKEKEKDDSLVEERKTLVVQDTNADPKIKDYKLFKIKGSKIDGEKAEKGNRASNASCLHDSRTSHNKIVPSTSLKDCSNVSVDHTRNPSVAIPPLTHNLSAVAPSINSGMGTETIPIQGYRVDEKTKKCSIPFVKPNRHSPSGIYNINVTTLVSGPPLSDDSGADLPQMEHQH
Chain of Mitogen-activated protein kinase 6 (Homo sapiens) (Q16659 whole entry): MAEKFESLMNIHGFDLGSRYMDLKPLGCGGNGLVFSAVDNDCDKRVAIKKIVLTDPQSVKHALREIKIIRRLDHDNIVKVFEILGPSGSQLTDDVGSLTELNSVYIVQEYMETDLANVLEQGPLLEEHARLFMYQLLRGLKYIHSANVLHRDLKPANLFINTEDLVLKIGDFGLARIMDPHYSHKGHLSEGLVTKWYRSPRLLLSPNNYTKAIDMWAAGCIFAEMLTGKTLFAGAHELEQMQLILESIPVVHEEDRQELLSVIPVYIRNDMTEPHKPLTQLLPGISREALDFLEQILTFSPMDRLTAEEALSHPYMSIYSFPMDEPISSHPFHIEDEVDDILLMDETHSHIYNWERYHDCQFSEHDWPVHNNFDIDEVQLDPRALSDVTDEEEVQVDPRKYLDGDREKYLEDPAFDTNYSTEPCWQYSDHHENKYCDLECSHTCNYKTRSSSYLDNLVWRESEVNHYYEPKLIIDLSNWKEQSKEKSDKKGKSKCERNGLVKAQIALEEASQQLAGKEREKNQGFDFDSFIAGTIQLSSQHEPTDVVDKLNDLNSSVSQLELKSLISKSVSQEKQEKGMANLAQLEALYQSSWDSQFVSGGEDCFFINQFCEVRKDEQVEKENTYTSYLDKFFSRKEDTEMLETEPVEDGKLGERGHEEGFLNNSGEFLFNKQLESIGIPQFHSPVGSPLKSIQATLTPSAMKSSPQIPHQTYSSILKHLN
Chain of ADP-ribose glycohydrolase OARD1 (Homo sapiens) (Q9Y530 whole entry): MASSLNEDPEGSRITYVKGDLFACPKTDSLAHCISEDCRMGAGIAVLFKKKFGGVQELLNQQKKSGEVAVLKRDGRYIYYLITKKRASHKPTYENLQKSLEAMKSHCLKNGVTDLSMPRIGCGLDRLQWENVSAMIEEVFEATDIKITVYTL

In the case of `C=CC(=O)Nc1ccccc1Nc1nc(Nc2ccc(N3CCN(C)CC3)cc2)ncc1Cl`, in [1], the inhibition was -10%.

Consider `COc1cc(O)c2c(c1)/C=C/C[C@H](O)[C@H](O)C(=O)/C=C\C[C@H](C)OC2=O`, for which the inhibition in [2] amounted to 8.3%. In addition, in [3], the Activity worked out at 8.6%.

`C=CC(=O)Nc1ccccc1Nc1nc(Nc2ccc(N3CCN(CCOCCOCCOCCNC(=O)CCCC[C@@H]4SC[C@@H]5NC(=O)N[C@@H]54)CC3)cc2)ncc1Cl`: the outcome (in [4]; on Moesin (Homo sapiens); with NCI-H23; in assay [5]; in assay [6]; in assay [7]) was Active. Also, the outcome in assay [8], in [9], in assay [10], in [11], in [12] and in assay [13] was Active. The outcome in assay [14], in assay [15], in [16], in [17], in assay [18] and in [19] was Active. In assay [20], the result was Active.
